Assay results as given in publication PMC10431048 (CPT: Pharmacometrics & Systems Pharmacology, 2023).
Values joined by “and” are separate entries in the source; they are usually repeats but may differ in a detail not shown here. Equal values may be shown once. “Also recorded” adds a separate entry of the source. Read-outs that look alike come from different tables or passages of the source.

What was measured:
[1] = cited from earlier work
[2] = sparsentan 400 titrating to 800 mg/day vs irbesartan, week 36; cited from earlier work
CYP3A = details: ref data on file, cited from earlier work
Population PK model = format: in vivo, human
Method in brief: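 Plasma from nine trials (healthy, hepatic-impaired, FSGS; K2EDTA; acetonitrile precipitation; deuterated internal standard) was assayed by LC-MS/MS, 2.00–4000 ng/mL, LLOQ 2 ng/mL; samples below LLOQ were excluded. NONMEM FOCE-I fit: two compartments, lag plus first-order absorption, proportional-plus-additive error, nonlinear Frel above 200 mg, instant CL/F induction after first dose. Covariates: forward p<0.01, backward p<0.001. Bootstrap gave standard errors.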

[3] = mild and moderate hepatic impairment; ref study 021IHFX16009, data on file; cited from earlier work
[4] = mass balance study; ref study 021HVOL16005, data on file; cited from earlier work
[5] = format: in vivo, human; details: for change in steady-state AUC vs base: 800 mg once daily
Method in brief: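 Simulated steady-state exposure (AUC, Cmax, Cmin) at 800 mg/day from the final model for a typical white male FSGS subject: 800-mg tablet, median ALKP and CrCL, no moderate or strong CYP3A4 inhibitor. Continuous covariates were set one at a time to 5th and 95th percentiles, and categorical covariates to alternative categories. Multivariate effects came from post hoc individual estimates stratified by covariate category.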

[6] = log-domain coefficient, vs capsule
[7] = log-domain coefficient, vs white
[8] = ALKP at the 5th and 95th percentile
[9] = CrCL at the 5th and 95th percentile
[10] = covariates other than moderate/strong CYP3A4 inhibitors, steady-state 800 mg

Which results are given for `CCCCC1=NC2(CCCC2)C(=O)N1Cc1ccc(-c2ccccc2S(=O)(=O)Nc2noc(C)c2C)c(COCC)c1` [sparsentan]?
reduction in urinary protein to creatinine ratio (UP/C) ([1]; sparsentan 200, 400, or 800 mg/day vs irbesartan 300 mg/day, 8 weeks): higher reduction; rates of patients reaching the FSGS partial remission end point (FPRE) ([1]; sparsentan vs irbesartan): higher rates; FPRE response, interim results [2]: significantly greater; interaction with CYP3A in vitro (CYP3A; in vitro): competitive inhibitor and inducer; metabolism (CYP3A): primarily metabolized by CYP3A; Vc/F (derived) (Population PK model; 800 mg dose): 69.5 L; Vp/F (derived) (Population PK model; 800 mg dose): 17.0 L; CL/F (derived) (Population PK model; 800 mg dose, single dose, reference subject): 5.47 L/h; Q/F (Population PK model; 400-mg dose, reference subject): 2.03 L/h; Vp/F (Population PK model; 400-mg dose, reference subject): 12.1 L; Vc/F (Population PK model; 400-mg dose, reference subject white female, 400-mg capsule): 49.3 L; effect of co-medications on PK (Population PK model; acid reducer (including proton pump inhibitors), P-gp inhibitor, or mild CYP3A4 inhibitor): No significant effect; Induction change in CL (Population PK model; additional CL at steady-state (CYP3A auto-induction), 400-mg reference subject): 1.23 L/h; Ka (Population PK model; capsule (reference)): 0.740 h⁻¹; half-life (Population PK model; human, plasma, oral, 800 mg): 9.6 h; Variance Ka (Population PK model; interindividual random effect): 0.474; Variance Vc (Population PK model; interindividual random effect): 0.234; Effect on Ka: Crushed tablet (Population PK model; [6]): 0.080; Effect on Ka: Tablet (Population PK model; [6]): −0.306; Effect on Vc: Asian (Population PK model; [7]): 0.265; Effect on Vc: Black or African American (Population PK model; [7]): 0.309; increase of clearance due to CYP3A auto-induction at steady-state (Population PK model; steady-state vs first dose): 32%; effect of hepatic impairment on sparsentan exposure [3]: not having a large effect; urinary excretion [4]: 2.18 % of the radioactive dose; effect of ALKP on AUC [5, 8]: < 15%; effect of ALKP on Cmax [5, 8]: < 10%; impact of CrCL on AUC [5, 9]: < 20%; impact of CrCL on Cmax [5, 9]: < 10%; steady-state exposures across race ([5]; FSGS, 800-mg tablet): comparable; steady-state exposure by age bracket ([5]; FSGS, 800-mg tablet, age 8-17, 18-64, >=65 years): increase; effect of formulation on steady-state AUC ([5]; capsule and crushed tablet compared to tablet): unaffected; also recorded: no overall change; increase in steady-state Cmax by formulation ([5]; capsule and crushed tablet formulations compared to tablet, 800 mg): less than 10%; effect of other covariates on AUC [5, 10]: less than 20%; effect of other covariates on Cmax [5, 10]: less than 20%; impact of sex and race on steady-state AUC ([5]; female, White, Black, Asian): < 15%; impact of sex and race on steady-state Cmax ([5]; female, White, Black, Asian): < 15%; change in steady-state Cmax vs base ([5]; moderate CYP3A4 inhibitor comedication): 16.0%; change in steady-state AUC vs base ([5]; moderate CYP3A4 inhibitor comedication, FSGS): 31.4% and 31%; change in steady-state AUC vs base ([5]; strong CYP3A4 inhibitor comedication, FSGS): 191.3% and 191%
